Source: ChEMBL document CHEMBL4393735, “Molecular modelling, synthesis, and biological evaluations of a 3,5-disubstituted isoxazole fatty acid analogue as a PPARα-selective agonist” (Bioorg Med Chem, 2019)
Calls of active or inactive are those of the source.

Legend:
[1] = biological target: T1, Oxysterols receptor LXR-beta (Homo sapiens) (UniProt P55055); test: Agonist activity at full length human GAL4-DBD fused LXRbeta LBD (155 to 461 residues) expressed in COS1 cells at 25 to 50 uM measured after 18 hrs by dual luciferase reporter gene assay; assay type: cell-based
T1 sequence (whole entry): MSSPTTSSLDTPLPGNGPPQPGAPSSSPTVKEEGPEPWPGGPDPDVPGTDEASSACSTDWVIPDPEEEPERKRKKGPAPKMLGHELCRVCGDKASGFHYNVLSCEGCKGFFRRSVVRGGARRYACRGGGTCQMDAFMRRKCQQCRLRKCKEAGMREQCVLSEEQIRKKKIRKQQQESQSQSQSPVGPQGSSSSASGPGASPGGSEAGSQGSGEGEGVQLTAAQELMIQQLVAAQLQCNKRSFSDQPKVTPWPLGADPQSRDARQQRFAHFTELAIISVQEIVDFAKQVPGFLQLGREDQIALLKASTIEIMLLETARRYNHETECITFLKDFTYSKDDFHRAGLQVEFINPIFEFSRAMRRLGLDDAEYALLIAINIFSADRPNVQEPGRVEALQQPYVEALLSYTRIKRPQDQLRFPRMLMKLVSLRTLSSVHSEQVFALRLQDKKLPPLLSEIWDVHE
Outline: (§1)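 COS-1 cells were transfected using Lipofectamine 2000 with GAL4-DBD–human NR-LBD plasmid, a 5×UAS-SV40 firefly luciferase reporter and pRL-CMV. After 6 h, cells were treated with 0, 25 or 50 μM in 0.1% DMSO (final) for 18 h. Firefly signal was normalized to Renilla, then to DMSO control and GAL4-only. Three biological replicates in quadruplicate, mean ± SEM, two-way ANOVA with Bonferroni.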

[2] = biological target: T2, Peroxisome proliferator-activated receptor alpha (Homo sapiens, UniProt Q07869); test: Agonist activity at full length human FLAG-tagged GAL4-DBD fused PPARalpha LBD (168 to 468 residues) expressed in COS1 cells measured after 18 hrs by dual luciferase reporter gene assay; assay type: cell-based
T2 sequence (Q07869 whole entry): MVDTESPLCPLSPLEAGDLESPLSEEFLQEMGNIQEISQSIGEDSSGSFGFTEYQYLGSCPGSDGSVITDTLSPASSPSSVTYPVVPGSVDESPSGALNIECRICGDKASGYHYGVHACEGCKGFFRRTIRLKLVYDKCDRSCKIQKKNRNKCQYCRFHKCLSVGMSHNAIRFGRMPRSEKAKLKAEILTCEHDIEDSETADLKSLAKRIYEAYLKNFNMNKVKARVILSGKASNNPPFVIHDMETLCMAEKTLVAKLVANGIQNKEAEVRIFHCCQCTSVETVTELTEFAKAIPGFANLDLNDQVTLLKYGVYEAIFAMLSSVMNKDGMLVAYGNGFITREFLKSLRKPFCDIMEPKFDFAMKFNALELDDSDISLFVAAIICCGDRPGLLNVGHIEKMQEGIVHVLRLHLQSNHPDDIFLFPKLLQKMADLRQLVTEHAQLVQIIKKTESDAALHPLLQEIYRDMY
Outline: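 Dose-response in COS-1 cells transfected with GAL4-DBD–human PPARα or PPARγ LBD, a 5×UAS-SV40 firefly reporter and pRL-CMV. Cells were treated with increasing concentrations in 0.1% DMSO (final) 6 h post-transfection, then for 18 h. Firefly/Renilla ratio, normalized to GAL4-only activity. EC50 was taken from a sigmoidal dose-response fit. At least three independent transfections in quadruplicate.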

[3] = biological target: T3, Peroxisome proliferator-activated receptor delta (Homo sapiens) (UniProt Q03181); test: Agonist activity at full length human GAL4-DBD fused PPARdelta LBD expressed in COS1 cells at 25 to 50 uM measured after 18 hrs by dual luciferase reporter gene assay; assay type: cell-based; outline: as §1
T3 sequence (whole entry): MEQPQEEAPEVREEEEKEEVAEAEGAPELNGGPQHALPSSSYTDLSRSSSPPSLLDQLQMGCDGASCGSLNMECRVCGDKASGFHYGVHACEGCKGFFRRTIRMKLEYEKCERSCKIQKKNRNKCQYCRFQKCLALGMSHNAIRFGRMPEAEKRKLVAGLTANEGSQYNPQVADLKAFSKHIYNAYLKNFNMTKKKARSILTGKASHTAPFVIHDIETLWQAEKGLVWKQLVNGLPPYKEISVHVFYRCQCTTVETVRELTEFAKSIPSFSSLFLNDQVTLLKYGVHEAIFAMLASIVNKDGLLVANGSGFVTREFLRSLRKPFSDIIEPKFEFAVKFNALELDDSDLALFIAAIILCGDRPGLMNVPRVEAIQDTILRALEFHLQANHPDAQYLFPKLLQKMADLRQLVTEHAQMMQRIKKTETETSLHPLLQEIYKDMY

COS-1 = test: Cytotoxicity against African green monkey COS1 cells assessed as reduction in cell viability at 10^-3 M by LDH release assay relative to control; assay type: cell-based; conditions: chlorocebus aethiops, cos-1, 1000 µM
Outline: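 COS-1 cells were treated across the same concentration series as the GAL4 dose-response runs. Cytotoxicity was measured as LDH released into medium (absorbance 492/750 nm) and by XTT viability assay (absorbance 450/690 nm). Results expressed relative to control.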

[4] = biological target: T4, Peroxisome proliferator-activated receptor alpha (Homo sapiens) (UniProt Q07869); test: Agonist activity at PPARalpha in human Huh7 cells assessed as SCD1 mRNA expression at 50 uM measured after 18 hrs by qRT-PCR analysis; assay type: cell-based
T4 sequence (whole entry): T2 sequence (Q07869 whole entry)
Outline: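 Treatment for 18 h at 50 μM (or 1 μM for the 1 μM agents), DMSO vehicle. Harvested for qPCR. mRNA normalized to TBP by the comparative threshold method, expressed relative to DMSO control. Two biological replicates run in duplicate, mean ± SEM. Primary hepatocytes came from male C57BL/6N mice aged 7–8 weeks, isolated by portal-vein perfusion and digestion, seeded on collagen I and used on day 2. HuH-7 cells were kept in DMEM with 10% FBS and ITS.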

SGBS [5] = test: Upregulation of PLIN1 gene expression in human preadipocyte derived from Simpson-Golabi-Behmel syndrome (SGBS) patient at 25 uM measured for 12 days by qRT-PCR analysis; assay type: functional, cell-based
Outline: (§2)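 SGBS cells were differentiated with serum-free induction medium containing 25 μM test agent, 2 μM rosiglitazone or 0.1% DMSO from day 0. IBMX and dexamethasone were removed on day 4 and medium was renewed on day 8. RNA was taken on days 0, 4, 8 and 12 for qPCR, normalized to TBP and to day 0. At least three biological replicates in duplicate, two-way ANOVA with Bonferroni.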

SGBS [6] = test: Upregulation of ACSL1 gene expression in human preadipocyte derived from Simpson-Golabi-Behmel syndrome (SGBS) patient at 25 uM measured for 12 days by qRT-PCR analysis; assay type: functional, cell-based; outline: as §2

CCCCCCCc1cc(CCCCCC(=O)O)no1
Activity [1]: inactive | EC50 [2]: 47 µM | Activity [3]: inactive | Activity (COS-1): 60% | Activity [4]: inactive | Activity (SGBS [5]): Active | Activity (SGBS [6]): Active
